Results as given in ChEMBL document CHEMBL4513216, “Probing the Open Global Health Chemical Diversity Library for Multistage-Active Starting Points for Next-Generation Antimalarials” (ACS Infect Dis, 2020).

Test: Toxicity liver stage against HepG2, at 10uM
Assay type: cell-based
Parameters: test concentration 10 uM, cell line HepG2-A16-CD81EGFP
Settings: human, HepG2-A16-CD81EGFP cells; read-out: INHIBITION
Outline: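 Uninfected HepG2-A16-CD81EGFP cells, 3 × 10^3 per well, 1536-well, plated on prespotted compound at 10 μM final, parasite-free screening media added to match infected plates; puromycin 10 μM positive, DMSO 0.5% negative; run in parallel with 48 h PbLuc assay at 37 °C, 5% CO2; viability by CellTiter-Glo luminescence, normalized to controls.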

Row | Structure (SMILES) | cytotoxicity at 10 µM [%]
1 | CCC1CN(CC(=O)NCCN(CC)CC)c2ccccc2S1 (stereo not given) | -1.23
2 | Cc1ccc(C(=O)N2CCC3(CC2)CC(c2ccccc2)C(=O)N3)o1 (stereo not given) | 11.1
3 | Cc1cnc(C(=O)N2CC[C@H]3C[C@@H](c4nc(C)cs4)O[C@@H]3C2)cn1 | 9.32
4 | CCNS(=O)(=O)c1cnccc1N1CCN(CCO)CC1 | 3.6
5 | O=c1c2cnc(N3CCCCC3)nc2ccn1-c1ccccc1 | -10.1
6 | O=C(NCc1cccnc1)C1=NOC2(CCN(S(=O)(=O)C3CC3)C2)C1 (stereo not given) | -7.36
7 | CN(C)S(=O)(=O)N1CC[C@@H]2CN(Cc3cnn(C)c3)C[C@@H]2C1 | 13.5
8 | Cc1ccc(Cn2cc(Br)c(NS(C)(=O)=O)n2)cc1 | 0.22
9 | Cc1nn(C)c2c(N(C)Cc3ccco3)nc(C3CC3)nc12 | 1.58
10 | N#Cc1cn[nH]c1NCc1cc(I)cc(I)c1O | 1.11
11 | O=C(c1cc2cccc(F)c2[nH]1)N1C[C@@H](O)[C@H](N2CCCC2)C1 | 0.152
12 | FC(F)(F)c1cc(C2CCCN(c3cnccn3)C2)n2ccnc2n1 (stereo not given) | 6.39
13 | CCC(O)Cn1nc(-c2ccc(C(=O)O)cc2)cc1-c1cccc(F)c1 (stereo not given) | 8.17
14 | Cc1ncc(CN2CCOC(c3ccc(-c4cc[nH]n4)cn3)C2)s1 (stereo not given) | -16.5
15 | CN1CCC(c2cncc(-c3cccc(Cl)c3)n2)CC1 | -20.8
16 | O=C(c1ccccn1)N1CCC(c2nc(O)cc(-c3ccncc3)n2)C1 (stereo not given) | -4.7
17 | Cc1ccccc1-c1cncc(C2CCN(Cc3ccccn3)CC2)n1 | -22.2
18 | CC1CCN(S(=O)(=O)N2CCC(Oc3cnccn3)CC2)CC1 | -2.76
19 | CN(C)Cc1ccnc(C2CCCN2Cc2cc3ccccc3s2)n1 (stereo not given) | 20.2
20 | CN(Cc1cccc(OC(F)(F)F)c1)C(=O)Cc1ccon1 | -9.61
21 | CCc1nnc2n1CCN(C(C(=O)N(CC)CC)c1ccccc1)C2 (stereo not given) | -0.77
22 | COCC(O)CN1CCC(NC(=O)c2ccccc2Cl)CC1 (stereo not given) | -4.87

Row | Structure (SMILES) | cytotoxicity at 10 µM [%]
23 | CCc1noc(CNc2cc3c(cc2Cl)OCCCO3)n1 | -1.98
24 | CS(=O)(=O)CCCNc1cccc(COC2CCCCC2)c1 | 9.5
25 | CCCn1nc(C(=O)NCCc2nnc3n2CCC3)ccc1=O | 3.38
26 | COc1ccccc1CNC(=O)C(C)N1CC(n2cc(C)cn2)C1 (stereo not given) | 6.15
27 | COC(=O)c1ccc(N(C(=O)c2cc(Cl)ccn2)C(C)C)c(C)c1 | 7.51
28 | COc1cc(C#N)ccc1OCC(=O)NS(=O)(=O)c1cccnc1 | 5.41
29 | Cc1ccc(NC(C(N)=O)c2ccc(F)cc2)cc1 (stereo not given) | 9.19
30 | C[S+]([O-])c1nncn1CC(=O)c1ccc(Br)cc1 (stereo not given) | 0
31 | CCOC(=O)NC(CNC(=O)c1cn(C)cn1)CC(C)C (stereo not given) | -5.35
32 | Cc1cccc(C)c1OCC(O)CNCc1c(C)nn(C)c1N(C)C (stereo not given) | -1.47
33 | CC1CCCN(C(=O)Nc2cccc(CN3CCOC3=O)c2)C1 (stereo not given) | 18.3
34 | COCC(=O)NCCCn1nc2ccccn2c1=O | 11.8
35 | C[C@@H]1CN(C(=O)Nc2cccc(OC(F)F)c2)CC(C(N)=O)O1 (stereo not given in full) | 5.52
36 | Cc1ccc(CNCc2cccc(NC(=O)CCN3CCOCC3)c2)s1 | -1.91
37 | Cc1nc(C2CN(Cc3ccccc3C)CCO2)no1 (stereo not given) | -1.51
38 | CCCN(CCN(C)C)C(=O)Cc1cn2ccsc2n1 | 0.27
39 | Cc1noc(C)c1CN1CCN(C(=O)Cn2cncn2)CC1 | -3.52
40 | Cc1nc(NC(=O)CN2CCc3c(nc(C(C)C)n3C)C2)sc1C | -9.52
41 | Cn1cc(CC2CCN(C(=O)NCc3cn4ccsc4n3)C2)cn1 (stereo not given) | -5.57
42 | COC[C@@]12CCC[C@@H]1CN(C(=O)COc1ccccc1OC)C2 | -106
43 | O=S(=O)(c1ccccc1)N1CCC[C@]2(C[C@H](OCC3CC3)CO2)C1 | -75.9
44 | O=C(NCCn1cccc1)C1CCN(C2CCCCC2)CC1 | -0.467

Row | Structure (SMILES) | cytotoxicity at 10 µM [%]
45 | CC(C)c1nc(CN(C)C(=O)CCc2ccc3c(c2)OCO3)cs1 | -15.8
46 | COCCC(=O)N1C[C@H](C(C)C)[C@@H](N(C)C)C1 | 5.75
47 | CCC[C@@H]1CN(Cc2ccccc2OC(F)(F)F)C[C@H]1NC(C)=O | 5.5
48 | CNC(=O)c1cc(NC(=O)NCC2CCS(=O)(=O)C2)ccc1OC (stereo not given) | 9.57
49 | O=C(c1ccc(S(=O)(=O)NCc2ccncc2)cc1)N1CCNCC1 | 2.3
50 | CC(=O)NCCNCc1cn(CCN2CCSCC2)nc1C | 0.95
51 | COCCN(C)C(C(=O)O)c1ccc(C)c(C)c1 (stereo not given) | -9.47
52 | CC(=O)NCCC1CCCCN1C(=O)c1cccc(CCC(C)(C)O)c1 (stereo not given) | 4.13
53 | Cc1nc(C(=O)N2CCC3(CC2)CC(=O)N(CC2CCCO2)C3)cs1 (stereo not given) | 2.34
54 | Cc1cc(C(F)(F)F)nc(CNc2nc(C)nc3c2cnn3C)n1 | -2.24
55 | O=C(c1nc(=O)[nH]c2ccccc12)N1CCCC2(CCNC2)C1 (stereo not given) | -3.64
56 | Cc1noc(CN(C)C(=O)CCn2cnc3ccccc32)n1 | 10.1
57 | Cc1ccsc1CN(Cc1ccccn1)CC(O)CO (stereo not given) | 0.773
58 | N#Cc1ccnc(NCc2cc3n(n2)CCCN(C(=O)C2CCC2)C3)c1 | -135
59 | CNCCNc1nccc(-c2cn(C)nc2C)n1 | 2.35
60 | CCOc1ccccc1CC(=O)N1CCCC(c2ncc[nH]2)C1 (stereo not given) | -2.65
61 | CC(CC(F)(F)F)NCc1ccccc1-n1ccnc1 (stereo not given) | 3.15
62 | O=C1OCCN1CCNc1ncc2c(n1)CCN2c1ccccc1 | -4.95
63 | CCn1ncnc1C1CC(=O)NCc2nc(N3CCOCC3)sc21 (stereo not given) | 3.94
64 | N#Cc1cccc(NC(=O)N2CCC3(CCC(=O)N(C4CC4)C3)CC2)c1 | 3.9
65 | Cc1c[nH]c(CN2CCOC(c3ccc(Cl)c(Cl)c3)C2)c(C)c1=O (stereo not given) | 17.7
66 | C=C(C)COc1ccccc1CN1CCC(NC(C)=O)CC1 | 11.9

Row | Structure (SMILES) | cytotoxicity at 10 µM [%]
67 | CC(=O)N[C@@H]1CN(Cc2ccccc2-n2cccn2)C[C@H]1C(C)C | 8.67
68 | CCN(Cc1cc(Cl)ccc1OC)Cc1ncnn1CC | 3.9
69 | Cc1ncc(C(=O)NCCOc2ccccc2F)c(C)n1 | 24.8
70 | CN(CCSc1ccccc1)C(=O)C(c1cccnc1)N1CCOCC1 (stereo not given) | 4.94
71 | O=C(c1cccnc1SC/C=C/c1ccccc1)N1CCOCC(O)C1 (stereo not given) | -2.42
72 | Cc1cc(-c2ccc(C(=O)O)cc2)nc(C2CCCN(C(C)C)C2)n1 (stereo not given) | 5.61
73 | O=C(NCCN1CCCCC1)c1ccn(-c2ccccc2)n1 | 7.53
74 | Cc1cnn(C2CCCN(C(=O)c3ccc(N4CCCC4)nc3)C2)c1 (stereo not given) | -4.77
75 | CCc1ncncc1C(=O)N1CCCN(Cc2ccc(C#N)cc2)CC1 | -2.91
76 | CCC(C)(C)NC(=O)CN1C=Nc2ccccc2S1(=O)=O | -4.47
77 | CC(C)c1nccn1C1CCCN(C(=O)CN(C)C2CC2)C1 (stereo not given) | -4.3
78 | CCc1nc2n(n1)CC(NCc1nc(Cc3ccccc3)no1)CC2 (stereo not given) | 1.06
79 | O=C(c1ccc2c(c1)CCCC2)N1CCCC(n2cncn2)C1 (stereo not given) | -8.51
80 | O=C(c1ccccc1)N1CCN(CC(O)c2ccc(F)cc2)CC1 (stereo not given) | -8.24
81 | Cc1cccc2nc(CN3CCCC3Cn3cccn3)cn12 (stereo not given) | 0.893
82 | CCc1ncc2c(n1)CN(CC(=O)Nc1cccnc1)CC2 | -1.1
83 | Cc1nccn1C1CCCN(C(=O)c2cccc(S(C)(=O)=O)c2)C1 (stereo not given) | -11.6
84 | CC(C)CCN(C(=O)c1ccc(-n2ncc(C#N)c2N)cc1)C1CC1 | -23.6
85 | c1cnnc(N2CCCC2CNCc2cccs2)c1 (stereo not given) | -9.61
86 | CCn1ccnc1CN1CCCN(C(=O)Cc2csc(C)n2)CC1 | -2.12
87 | COc1ccccc1C(=O)N(C)C1CCN(c2ccccn2)CC1 | -15.4
88 | CC(C)c1nnc(CNC2CCCN(Cc3noc(C4CC4)n3)C2)o1 (stereo not given) | -5.62

Row | Structure (SMILES) | cytotoxicity at 10 µM [%]
89 | CCN1CCN(C(=O)CCc2c(C)noc2Cl)CC1 | -4.37
90 | O=C(CC1CCCO1)NCc1ccccc1Cn1cncn1 (stereo not given) | -2.55
91 | CCN(CC)Cc1ccc(C(=O)N2CCCCC2Cn2cccn2)o1 (stereo not given) | -7.89
92 | Cc1nc(C)n(C2CCCN(C(=O)c3ccc4c(c3)COC4)C2)n1 (stereo not given) | -9.12
93 | CC(=O)N(Cc1noc(C2CC2)n1)C1CCN(Cc2nccn2C)C1 (stereo not given) | -5.65
94 | OC1CCCN(Cc2ccnc(-c3cccnc3)n2)C1 (stereo not given) | 14
95 | CN1CC(=O)N(c2ccsc2)CC12CCN(C(=O)c1cccn1C)C2 (stereo not given) | -75.7
96 | CN1CCOCC2(CCCN(C(=O)Cc3ccncc3)C2)C1 (stereo not given) | -84.6
97 | Cc1nc(CN2CCc3cc(C(=O)O)c(N(C)C)nc3CC2)cs1 | 3.42
98 | CNC(=O)CN1CC[C@H]2CN(C(=O)c3ccccc3F)C[C@H]2C1 | -1.34
99 | O=C([C@H]1CC[C@@H]2[C@@H](CCN2Cc2nccs2)O1)N1CCCCO1 | 6.85
100 | Cc1ccccc1CN1CC[C@H]2C[C@H](C(=O)N(C)C)O[C@H]2C1 | 4.36
101 | O=C(C[C@@H]1COC[C@H]2CN(Cc3cccnc3)C[C@@H]12)N1CCOCC1 | -3.35
102 | O=C1[C@H]2CN(c3ncccn3)C[C@H]2CN1CCN1CCCC1 | 2.2
103 | Cc1ccc2c(c1)C1(CC2)CCN(CC(=O)O)CC1 | 0.806
104 | CN1CCc2onc(CNc3ncccn3)c2C1 | 1.58
105 | COC1COC2(CCN(Cc3ccc(Cl)cc3)CC2)C1 (stereo not given) | 2.2
106 | COCCN1CCC(c2nc3ccc(NC(C)C)cn3n2)CC1 | -5.26
107 | CN(C)C(=O)CN1CCC2(COCc3cnc(N4CCOCC4)nc32)C1 (stereo not given) | -70.5
108 | Cc1nc(CN2C[C@@H]3CN(C(=O)[C@H]4CCCO4)C[C@@H]3C2=O)cs1 | -81.5
109 | CS(=O)(=O)NC1CC2(CCN(CC3CC3)CC2)Oc2ccccc21 (stereo not given) | -5.34
110 | Cc1nnc(SCC(=O)N2C[C@@H]3CC[C@H]2CN(c2ncccn2)C3)[nH]1 | 2.24
